Experimental data reported in article PMC3694763 (Angewandte Chemie (International Ed. in English), 2012).

Tests used:
factor Xa = factor Xa (Homo sapiens, UniProt P00742); assay: Determination of kcat/Km, cleavage by factor Xa; format: biochemical; conditions: for kcat/Km for factor Xa: 150 mM NaCl, 20 mM Tris pH 7.5, 2 mM CaCl2, 1% BSA, 37°C, Cy5 fluorescence
plasmin = plasmin (Homo sapiens, UniProt P00747); assay: Determination of kcat/Km, cleavage by plasmin; format: biochemical; conditions: for selectivity for thrombin over plasmin (ratio of kcat/Km): kcat/Km thrombin versus plasmin
[1] = target: thrombin activity in developing blood clots (Mus musculus, UniProt P19221); assay: Tail-clip model, ratiometric Cy5/Cy7 imaging of developing blood clots; format: in vivo; conditions: mouse tail clot
thrombin [2] = target: T1, thrombin (Homo sapiens, UniProt P00734); assay: Determination of kcat/Km, cleavage by thrombin; format: biochemical; conditions: PPRSFL replaced with norleucine-TPRSFL
[3] = tested on: pro-coagulation enzymes (thrombin, plasmin, factor Xa); format: biochemical; conditions: 1 µM RACPP, 50 nM enzyme, 37°C; tricine gel, Cy5/Cy7 ratio image
Summary of the method: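 Each ratiometric probe was incubated separately with purified enzyme for set times. Cleavage products were separated on tricine-SDS polyacrylamide gels. Gels were imaged multispectrally with 620 nm excitation, collecting Cy5 (660–720 nm) and Cy7 (760–830 nm) emission. Cy5 images were divided by Cy7 images and pseudocoloured from blue (ratio minimum) to red (ratio maximum).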

MMP-9 = MMP-9 (Homo sapiens, UniProt P14780); assay: Addition of purified MMP-9 to developing blood pools of injected mice; format: in vivo, mouse; conditions: blood pool of injected mice; MMP-9 1 µl of 1.5 µM, 10 minutes
thrombin [4] = target: T1, thrombin; format: biochemical; conditions: probe diluted in mouse plasma
Summary of the method: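 Probe construction: Cy5 sits on the polycationic domain and the Cy7 acceptor on the polyanionic domain, joined by a thrombin-cleavable linker, so the intact probe undergoes FRET. Emission spectra were recorded in mouse plasma in a cuvette spectrofluorometer before and after adding purified thrombin. Cy5 emission peaks near 670 nm and Cy7 re-emission near 780 nm.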

plasmin, sequence (P00747 97-580 limits assumed, species assumed): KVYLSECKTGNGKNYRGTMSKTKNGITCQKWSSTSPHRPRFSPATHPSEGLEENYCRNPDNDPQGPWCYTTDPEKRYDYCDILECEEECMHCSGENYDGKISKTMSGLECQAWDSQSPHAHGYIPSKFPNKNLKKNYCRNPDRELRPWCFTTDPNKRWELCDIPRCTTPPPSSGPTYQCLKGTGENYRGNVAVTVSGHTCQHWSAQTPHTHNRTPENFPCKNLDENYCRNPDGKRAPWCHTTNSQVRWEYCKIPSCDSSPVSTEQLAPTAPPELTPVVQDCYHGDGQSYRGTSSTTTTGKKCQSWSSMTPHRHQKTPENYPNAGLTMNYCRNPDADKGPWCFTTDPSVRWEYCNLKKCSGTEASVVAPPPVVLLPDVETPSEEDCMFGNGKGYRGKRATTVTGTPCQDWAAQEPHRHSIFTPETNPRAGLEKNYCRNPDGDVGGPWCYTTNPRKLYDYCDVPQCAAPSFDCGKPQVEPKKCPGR
plasmin, sequence (P00747 581-810 limits assumed, species assumed): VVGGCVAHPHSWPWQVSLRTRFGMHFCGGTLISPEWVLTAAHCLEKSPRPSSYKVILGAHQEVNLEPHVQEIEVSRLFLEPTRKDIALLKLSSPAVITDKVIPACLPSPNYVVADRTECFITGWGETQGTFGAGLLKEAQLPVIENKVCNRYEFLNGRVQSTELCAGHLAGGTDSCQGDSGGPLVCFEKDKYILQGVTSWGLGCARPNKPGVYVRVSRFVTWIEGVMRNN
factor Xa, sequence (P00742 41-179 limits assumed): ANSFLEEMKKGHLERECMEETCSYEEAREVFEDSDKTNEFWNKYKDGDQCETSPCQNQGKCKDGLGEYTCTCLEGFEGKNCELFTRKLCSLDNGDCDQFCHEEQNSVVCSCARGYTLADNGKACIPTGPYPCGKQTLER
factor Xa, sequence (P00742 235-488 limits assumed): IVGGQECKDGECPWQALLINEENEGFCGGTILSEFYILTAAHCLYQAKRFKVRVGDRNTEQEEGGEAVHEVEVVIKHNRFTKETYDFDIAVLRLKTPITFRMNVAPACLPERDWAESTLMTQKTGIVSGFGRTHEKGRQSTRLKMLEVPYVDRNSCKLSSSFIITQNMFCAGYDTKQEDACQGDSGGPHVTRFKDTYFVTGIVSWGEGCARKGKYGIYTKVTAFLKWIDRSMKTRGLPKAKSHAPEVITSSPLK
MMP-9, sequence (P14780 107-707): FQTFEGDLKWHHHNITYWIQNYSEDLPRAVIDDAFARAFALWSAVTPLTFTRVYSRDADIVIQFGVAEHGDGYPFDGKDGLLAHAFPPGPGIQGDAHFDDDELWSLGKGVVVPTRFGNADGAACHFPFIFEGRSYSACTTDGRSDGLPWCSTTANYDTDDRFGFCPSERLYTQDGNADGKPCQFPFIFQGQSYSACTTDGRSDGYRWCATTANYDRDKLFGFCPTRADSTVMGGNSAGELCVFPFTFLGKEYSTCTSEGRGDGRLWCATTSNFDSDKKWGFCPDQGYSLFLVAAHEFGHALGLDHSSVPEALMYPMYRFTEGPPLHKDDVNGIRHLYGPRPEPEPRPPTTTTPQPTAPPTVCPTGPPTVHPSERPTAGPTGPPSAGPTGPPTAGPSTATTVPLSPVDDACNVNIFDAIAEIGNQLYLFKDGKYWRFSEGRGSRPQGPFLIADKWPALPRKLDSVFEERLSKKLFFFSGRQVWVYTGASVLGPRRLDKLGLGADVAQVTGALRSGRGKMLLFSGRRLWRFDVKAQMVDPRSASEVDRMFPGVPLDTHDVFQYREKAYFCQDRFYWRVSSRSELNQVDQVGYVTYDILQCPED

With “Cy7-NH-e9-c(S-Peg12)oDPRSFL-r9-c(Cy5)-CONH2 [RACPPDPRSFL]” the “kcat/Km for factor Xa” value (factor Xa) was 6200 M⁻¹ s⁻¹, the “selectivity for thrombin over factor Xa (ratio of kcat/Km)” value (factor Xa; kcat/Km thrombin versus factor Xa) was “less than 2 fold” and the kcat/Km for plasmin (plasmin; 150 mM NaCl, 20 mM Tris pH 7.5, 2 mM CaCl2, 1% BSA, 37°C, Cy5 fluorescence) was 10000 M⁻¹ s⁻¹. The “selectivity for thrombin over plasmin (ratio of kcat/Km)” value (plasmin) was “less than 2 fold”.
For “Cy7-NH-e9-c(S-Peg12)oNLeTPRSFL-r9-c(Cy5)-CONH2 [RACPPNleTPRSFL]”, the “Cy5/Cy7 ratio at 15 minutes post injury” value ([1]; 10 nmol) was 7.2, the “change of Cy5/Cy7 ratio at 15 minutes post injury” value ([1]; 10 nmol) was “tenfold” and the “Cy5/Cy7 ratio at one minute post injury” value ([1]; 10 nmol, n = 3, mean (±SD)) was 0.75(±0.11). For the same substance, the “Cy5/Cy7 ratio at five minutes post injury” value ([1]; 10 nmol, n = 3, p = 0.01 vs one minute) was 3.1(±0.45), the “acceleration of thrombin cleavage relative to RACPPPPRSFL” value (thrombin [2]) was “approximately 90 fold” and the “selectivity for thrombin over plasmin (ratio of kcat/Km)” value (plasmin) was 52.5 fold.
In the case of “Cy7-NH-e9-c(S-Peg12)oPLGC(Me)AG-r9-c(Cy5)-CONH2 [RACPPPLGC(Me)AG]”, the “Cy5/Cy7 emission ratio at the wound site over 40 minutes of clotting” value ([1]; 10 nmol control probe) is reported as “low and stable”, the “cleavage by thrombin, plasmin, factor Xa on SDS-PAGE (selectivity)” value [3] is reported as “not cleaved by any of the pro-coagulation enzymes” and the “ratiometric contrast after local addition of purified MMP-9” value (MMP-9) is reported as “spectacular local ratiometric contrast”.
For “Cy7-NH-e9-c(S-Peg12)oPPRSFL-r9-c(Cy5)-CONH2 [RACPPPPRSFL]”, the “change in Cy5/Cy7 ratio from one to five minutes post injury” value ([1]; 10 nmol) was “no significant change”, the “time post injury at which a Cy5/Cy7 ratio increase was detectable” value ([1]; 10 nmol probe) was 10 min and the “kcat/Km for factor Xa” value (factor Xa) was “no detectable activity”. For the same substance, the “cleavage by thrombin, plasmin, factor Xa on SDS-PAGE (selectivity)” value [3] was “selective for thrombin”, the “change in the Cy5/Cy7 emission ratio on addition of purified thrombin” value (thrombin [4]; cuvet spectrofluorometer) was 34 fold and the “increase in Cy5 emission on addition of purified thrombin” value (thrombin [4]; approx. 670 nm) was 8.8 fold. The “decrease in Cy7 re-emission on addition of purified thrombin” value (thrombin [4]; approx. 780 nm) was 3.8 fold and the “selectivity for thrombin over plasmin (ratio of kcat/Km)” value (plasmin) was 14.3 fold.
lepirudin [reference compound] was tested, and the “effect on cleavage and ratio change of RACPPNleTPRSFL” value ([1]; lepirudin 0.5 mg/mouse immediately prior to probe injection) was “inhibited the cleavage and ratio change”.
